ChEMBL document CHEMBL1142628, “Antineoplastic agents 430. Isolation and structure of cribrostatins 3, 4, and 5 from the republic of maldives cribrochalina species” (2000)
In brackets after ≈: the same amount, converted by molar mass. Activity calls are given as the source filed them. The rule behind the calls is not given here.

What was measured:
BXPC-3 = assay: Growth inhibition of human BXPC3 cells; type: functional
SK-N-SH = assay: Growth inhibition of human SK-N-SH cells; type: functional
OVCAR-3 = assay: Growth inhibition of human OVCAR-3 cells; type: functional
Outline: (§1)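 NCI 60-cell-line screen run by the standard NCI protocol. Each test agent ran in quadruplicate, with a top concentration of 10^-5 M and five log-spaced dilutions. GI50 values were averaged and reported as negative log GI50.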

SF-295 [1] = assay: (§2) Growth inhibition of human SF295 cells; type: functional
Outline: (§3)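 NCI human tumor cell line panel screen run to the standard NCI protocol. Each compound tested in quadruplicate with a top concentration of 10^-5 M and five log-spaced dilutions. GI50 values were averaged across replicates and reported as negative log GI50.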

SW-1736 = assay: Growth inhibition of human SW1736 cells; type: functional
NCI-H460 [2] = assay: (§4) Growth inhibition of human NCI-H460 cells; type: functional; outline: as §1
KM-20L2 = assay: Growth inhibition of human KM20L2 cells; type: functional
FaDu = assay: Growth inhibition of human FaDu cells; type: functional
DU-145 = assay: Growth inhibition of human DU145 cells; type: functional; outline: as §1
P388 = assay: Growth inhibition of mouse P388 cells; type: functional
Candida albicans = assay: Antifungal activity against Candida albicans ATCC 90028 at 100 ug/disk by disk diffusion method; type: functional, organism-based
Cryptococcus neoformans = assay: Antifungal activity against Cryptococcus neoformans ATCC 90112 at 100 ug/disk by disk diffusion method; type: functional, organism-based
Micrococcus luteus = assay: Antibacterial activity against Micrococcus luteus Presque Isle 456 at 100 ug/disk by disk diffusion method; type: functional, organism-based
Staphylococcus aureus = assay: Antibacterial activity against Staphylococcus aureus ATCC 29213 at 100 ug/disk by disk diffusion method; type: functional, organism-based
Enterococcus faecalis = assay: Antibacterial activity against Enterococcus faecalis ATCC 29212 at 100 ug/disk by disk diffusion method; type: functional, organism-based
Bacillus subtilis = assay: Antibacterial activity against Bacillus subtilis Presque Isle 620 by disk diffusion method; type: functional
Streptococcus pneumoniae [3] = assay: Antibacterial activity against Streptococcus pneumoniae ATCC 6303 by disk diffusion method; type: functional
Streptococcus pneumoniae [4] = assay: Antibacterial activity against penicillin-resistant Streptococcus pneumoniae isolate by disk diffusion method; type: functional
Streptococcus pneumoniae [5] = assay: Antibacterial activity against invasive Streptococcus pneumoniae isolate at 100 ug/disk by disk diffusion method; type: functional, organism-based
[6] = test system: Streptococcus sp. 'group A'; assay: Antibacterial activity against group A Streptococcus isolate by disk diffusion method; type: functional
[7] = test system: Stenotrophomonas maltophilia; assay: Antibacterial activity against Stenotrophomonas maltophilia ATCC 13637 at 100 ug/disk by disk diffusion method; type: functional, organism-based
Escherichia coli = assay: Antibacterial activity against Escherichia coli ATCC 25922 at 100 ug/disk by disk diffusion method; type: functional, organism-based
Enterobacter cloacae = assay: Antibacterial activity against Enterobacter cloacae ATCC 13047 at 100 ug/disk by disk diffusion method; type: functional, organism-based
Neisseria gonorrhoeae [8] = assay: Antibacterial activity against Neisseria gonorrhoeae ATCC 49226 by disk diffusion method; type: functional
Neisseria gonorrhoeae [9] = assay: Antibacterial activity against penicillin-resistant Neisseria gonorrhoeae isolate by disk diffusion method; type: functional
CCRF-CEM = assay: Growth inhibition of human CCRF-CEM cells; type: functional; outline: as §1
[10] = Growth inhibition of human HL60(TB) cells; type: functional, HL-60(TB); conditions: HL-60
Outline: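 NCI human tumour cell-line panel screen run by the standard NCI protocol. Each compound was tested in quadruplicate, with an upper concentration limit of 10^-5 M and five log-spaced dilutions. GI50 values were averaged and reported as negative log GI50.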

K562 = assay: Growth inhibition of human K562 cells; type: functional; outline: as §1
MOLT-4 = assay: Growth inhibition of human MOLT4 cells; type: functional; outline: as §1
RPMI-8226 = assay: Growth inhibition of human RPMI8226 cells; type: functional; outline: as §1
SR = assay: Growth inhibition of human SR cells; type: functional; outline: as §3
A549 = assay: Growth inhibition of human A549/ATCC cells; type: functional; outline: as §1
HOP-62 = assay: Growth inhibition of human HOP62 cells; type: functional; outline: as §1
HOP-92 = assay: Growth inhibition of human HOP92 cells; type: functional; outline: as §1
NCI-H226 = assay: Growth inhibition of human NCI-H226 cells; type: functional; outline: as §1
NCI-H460 [11] = assay: as §4; type: functional; outline: as §1; remark: listed apart in the source
NCI-H522 = assay: Growth inhibition of human NCI-H522 cells; type: functional; outline: as §1
COLO 205 = assay: Growth inhibition of human COLO205 cells; type: functional; outline: as §1
KM12 = assay: Growth inhibition of human KM12 cells; type: functional; outline: as §1
SW-620 = assay: Growth inhibition of human SW620 cells; type: functional; outline: as §3
SNB-75 = assay: Growth inhibition of human SNB75 cells; type: functional; outline: as §3
U-251 = assay: Growth inhibition of human U251 cells; type: functional; outline: as §3
LOX IMVI = assay: Growth inhibition of human LOX IMVI cells; type: functional; outline: as §1
Malme-3M = assay: Growth inhibition of human MALME-3M cells; type: functional; outline: as §1
SK-MEL-5 = assay: Growth inhibition of human SK-MEL-5 cells; type: functional; outline: as §3
UACC-62 = assay: Growth inhibition of human UACC62 cells; type: functional; outline: as §3
IGROV-1 = assay: Growth inhibition of human IGROV1 cells; type: functional; outline: as §1
OVCAR-4 = assay: Growth inhibition of human OVCAR4 cells; type: functional; outline: as §1
OVCAR-8 = assay: Growth inhibition of human OVCAR8 cells; type: functional; outline: as §1
786-0 = assay: Growth inhibition of human 786-0 cells; type: functional; outline: as §1
ACHN = assay: Growth inhibition of human ACHN cells; type: functional; outline: as §1
RXF 393 = assay: Growth inhibition of human RXF393 cells; type: functional; outline: as §3
SN12C = assay: Growth inhibition of human SN12C cells; type: functional; outline: as §3
PC-3 = assay: Growth inhibition of human PC3 cells; type: functional; outline: as §1
MCF7 [12] = assay: Growth inhibition of human MCF7 cells; type: functional; outline: as §1
MCF7 [13] = assay: Growth inhibition of human adriamycin-resistant MCF7 cells; type: functional; outline: as §3
MDA-MB-231 = assay: Growth inhibition of human MDA-MB-231/ATCC cells; type: functional; outline: as §1
Hs-578T = assay: Growth inhibition of human HS578T cells; type: functional; outline: as §1
MDA-MB-435 = assay: Growth inhibition of human MDA-MB-435 cells; type: functional; outline: as §1
MDA-N = assay: Growth inhibition of human MDA-N cells; type: functional; outline: as §1
T47D = assay: Growth inhibition of human T47D cells; type: functional; outline: as §3
SF-268 = assay: Growth inhibition of human SF268 cells; type: functional; outline: as §3
SF-295 [14] = assay: as §2; type: functional; outline: as §3; remark: listed apart in the source
SF-539 = assay: Growth inhibition of human SF539 cells; type: functional; outline: as §3

`C/C=C(/C)C(=O)OC[C@H]1C2=C(C=C3[C@H]4c5c(O)c(OC)c(C)c(O)c5C(=O)[C@@H](C(=O)N31)N4C)C(=O)C(C)=C(OC)C2=O` [CRIBROSTATIN 5] gave a GI50 (BXPC-3) of 5.6 µg/mL (≈ 9.68 µM), a GI50 (SK-N-SH) of 3.6 µg/mL (≈ 6.22 µM) and a GI50 (OVCAR-3) of 2.2 µg/mL (≈ 3.8 µM). For the same molecule, the EC50 (OVCAR-3; read-out: ED50 (the source's name)) was 2.2 µg/mL (≈ 3.8 µM), the GI50 (SF-295 [1]) was > 10 µg/mL and the GI50 (SW-1736) was > 10 µg/mL. For the same molecule, the GI50 (NCI-H460 [2]) was > 10 µg/mL, the GI50 (KM-20L2) was > 10 µg/mL and the GI50 (FaDu) was 0.26 µg/mL (≈ 0.449 µM). The GI50 (DU-145) was > 10 µg/mL, the GI50 (P388) was 24.6 µg/mL (≈ 42.5 µM) and the Activity (Candida albicans) was “inactive”. For the same molecule, the Activity (Cryptococcus neoformans) was “inactive”, the Activity (Micrococcus luteus) was “inactive” and the Activity (Staphylococcus aureus) was “inactive”. For the same molecule, the Activity (Enterococcus faecalis) was “inactive”, the MIC (Bacillus subtilis) was 12.5 µg/disc and the MIC (Streptococcus pneumoniae [3]) was 6.25 µg/disc. For the same molecule, the MIC (Streptococcus pneumoniae [4]) was 50 µg/disc, the Activity (Streptococcus pneumoniae [5]) was “inactive” and the MIC [6] was 12.5 µg/disc. For the same molecule, the Activity [7] was “inactive”, the Activity (Escherichia coli) was “inactive” and the Activity (Enterobacter cloacae) was “inactive”. For the same molecule, the MIC (Neisseria gonorrhoeae [8]) was 6.25 µg/disc, the MIC (Neisseria gonorrhoeae [9]) was 1.56 µg/disc and the GI50 (CCRF-CEM) was 1.7 µM. The GI50 [10] was 5.37 µM, the GI50 (K562) was 4.37 µM and the GI50 (MOLT-4) was 1.91 µM. The GI50 (RPMI-8226) was 6.17 µM, the GI50 (SR) was 3.8 µM and the GI50 (A549) was 8.71 µM. For the same molecule, the GI50 (HOP-62) was 7.59 µM, the GI50 (HOP-92) was 8.13 µM and the GI50 (NCI-H226) was 7.94 µM. It also gave a GI50 (NCI-H460 [11]) of 7.59 µM, a GI50 (NCI-H522) of 4.17 µM and a GI50 (COLO 205) of 8.13 µM. For the same molecule, the GI50 (KM12) was 9.12 µM, the GI50 (SW-620) was 6.92 µM and the GI50 (SNB-75) was 5.62 µM. It also gave a GI50 (U-251) of 6.46 µM, a GI50 (LOX IMVI) of 3.31 µM and a GI50 (Malme-3M) of 0.389 µM. It also gave a GI50 (SK-MEL-5) of 8.13 µM, a GI50 (UACC-62) of 9.77 µM and a GI50 (IGROV-1) of 8.51 µM. It also gave a GI50 (OVCAR-4) of 1.82 µM, a GI50 (OVCAR-8) of 4.27 µM and a GI50 (786-0) of 6.17 µM. It also gave a GI50 (ACHN) of 7.94 µM, a GI50 (RXF 393) of 5.25 µM and a GI50 (SN12C) of 7.08 µM. It also gave a GI50 (PC-3) of 9.12 µM, a GI50 (MCF7 [12]) of 8.13 µM and a GI50 (MCF7 [13]) of 6.76 µM. The GI50 (MDA-MB-231) was 2.69 µM, the GI50 (Hs-578T) was 8.71 µM and the GI50 (MDA-MB-435) was 1.82 µM. For the same molecule, the GI50 (MDA-N) was 2.19 µM, the GI50 (T47D) was 2.09 µM and the GI50 (SF-268) was 9.55 µM. For the same molecule, the GI50 (SF-295 [14]) was 8.91 µM and the GI50 (SF-539) was 5.75 µM.
